Source: the RNAGym collection of RNA variant scans (doi:10.1126/science.aae0568)
Fewer inactive variants are shown than the library holds.

B1: tRNA (parent)
chain: GUUCCGUUGGCGUAAUGGUAACGCGUCUCCCUCCUAAGGAGAAGACUGCGGGUUCGAGUCCCGUACGGAACG

Variants of: B1
Experiment: yeast fitness relative to wild type (ratio to wild type); higher = fitter; tRNA-Arg(CCU), competitive growth, 37 C, YPD
Procedure, shortened: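 For this measurement, the tRNA-Arg(CCU) gene was varied by chemical synthesis at a 3% per-site mutation rate across 69 sites, and each variant was placed at the native genomic locus in Saccharomyces cerevisiae. The pooled strains went through a 24-hour competition in YPD at 37°C in six parallel replicates, with amplicons from start and end populations read by 100-nucleotide paired-end sequencing. Darwinian fitness relative to wild type followed from the change in each genotype's frequency. Genotypes needed ≥ 100 starting reads, and estimates < 0.5 were set to 0.5.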

| Variant | yeast fitness |
| --- | --- |
| GUUCCGUUGGCGUAAAGGUAACGCGUCUCCCUCCUAAGGAAAAGACUGCGGGUUCGAGUCCCGUACGGCACG [U16A G41A A69C] | 0.631 |
| GUUCCGUUGGCGUAAUGGUUACGCGUCUCCCUCCUAAGGAGAAGACUGCGGGUUCGAGUCCUGGACGGAACG [A20U C62U U64G] | 0.603 |
| GUUCCGUUGGCGUUAUGGUAACGCGUCUCCCUCCUAAGGAGAAGACUGCGGGUUCGAGCCCCGUACGGACCG [A14U U59C A70C] | ≤ 0.5 |
| GUGUCGUUGGCGUAAUGGUAAAGCGUCUCCCUCCUAAGGAGAAGACUGCGGGUUCGAGUCCCGUACGGAACG [U3G C4U C22A] | ≤ 0.5 |
| GUUCCGUUGGCGUAAUGGUAACGAGUCUCCCUGCUAAGGAGAAGACUGCGGGUUCGAGUCCCGUACGGAACG [C24A C33G] | 0.705 |
| GGUCCAUUGGCGUAAUGGUAACGCGUCUCCCUCCUAAGGAGAAGACUGCGGGUUCGAGUCCCGUACGGAACG [U2G G6A] | 0.634 |
| GUACCGUUGGCGUAAUGGUAAGGCGUGUCCCUCCUAAGGAGAAGACUGCGGGUUCGAGCCCUGUACGUAACG [U3A C22G C27G U59C C62U G68U] | ≤ 0.5 |
| GAUCCGUUGGGGUAAUGGCAACGCGUCUCCCUCCUAAGGAGAAGACUGCGGGUUCGAGUCCCGUACGGAACG [U2A C11G U19C] | ≤ 0.5 |
| GUUCCGUUGGCGUAAUGGUAACGCGUCUCCCUCCUAAGGAGUGGACUCCGGGAUCGAGUCCCGUUCGGACCG [A42U A43G G48C U53A A65U A70C] | ≤ 0.5 |
| GUUCCGUUGGCGUAAUGGUAACGCGUCUCUCUCCUAAGAAGAAGACUGCGGGUUCGAGUGCCGUACGGAACG [C30U G39A C60G] | 0.57 |
| GUUCCGUUGGCGUAAUCGUAACGUGUCUCCCUCCUGAGGAGAAGACUGCGGGUUCGAGUCCCGUACGGAACG [G17C C24U A36G] | 0.607 |
| GUUCCGUCGGCGUAAUGGUAACGCGUCUACCUCCUAAGGAGAAGACUGCGGGUUCGAGUCCCGUACGGAACG [U8C C29A] | 0.664 |
| GUUCCGUUGGCGUAAUGGUAACGCGUCUCCCUCCUAAGGAGAUGACUGCGGGUUCGAGUCCGGUAAGGCACG [A43U C62G C66A A69C] | 0.67 |
| GUUCCCUUGGCGAAAUGGUAACGCGUCUCCCUCCUAAGGAGAAGACUGCGGGUUCGAGUCCCGUACGGAACG [G6C U13A] | 0.718 |
| GUUCCGUUGGCGUAAUGGUAACGCGUCUCCCUCCUAAGGAGAACGCUGCGGGUUCGAGUCCCGUACAGAACG [G44C A45G G67A] | 0.695 |
| GUUUCGUUGGCGUAAUGGUAACGCGUCUCCCUCCUAAGGAGAAGACUGCGGGUUCGCGUCCCGUACGGAACG [C4U A57C] | 0.709 |
| GUUCCGUUGACGUAAUGGUAACGCGUCUCCUUCCUAACGAGAAGACUGCGGGUUCGAGUCCCGUACAGAACG [G10A C31U G38C G67A] | ≤ 0.5 |
| GUUCCGUUGCCGUAAUGGUAACGCGUCUCCCUCCUAAGGAGAAGACUGCGGGUUCGAGUCCCGUACGGAACG [G10C] | 0.661 |
| GUUCCAUUGGUGUAAUGGUAACGCGUCUCCCUCCUAAGGAGAAGACUGCGGGUUUGAGUCCCGUACGGAACG [G6A C11U C55U] | 0.814 |

| Variant | yeast fitness |
| --- | --- |
| GUUCCGUUGGCGUAAUGGUAACGCGUCUCCCUCCUAAAGAGAAGACUGCGGGUACGCGUCCCGUACGGAACG [G38A U54A A57C] | 0.551 |
| GUUCCGUUGGCGUAAUGGUAACGAGUCUUCCUCCUAAGGAGAAGACUGCGGGUUCGAGUCGCGUACGGAACG [C24A C29U C61G] | ≤ 0.5 |
| GUUCCGUUGGCGUAAUGGUCGCGCGUCUCCCUCCUAAGGAGAAGUCUGCGGGUUCGAGUCCCGUACCGAACG [A20C A21G A45U G67C] | 0.61 |
| GUUCCGUUGGCGCAAGGGUAACGCGUCUCCCUCCUAAGGAGAAGACUGCGGGUUCGAGUCCCGUACGGAACG [U13C U16G] | 0.865 |
| GUUCCGUUGGCGUAAUGGUAACGCGUCUCCCUCCUAAGGCAAAGACAGCGGGUUCGAGUCCCGUACCGAACG [A40C G41A U47A G67C] | 0.637 |
| GUUCCGUUGGCGUAAUGGUAACGCGUCUCCCUCCUAAGGAGUAGACUGCGGGUUCGAGUCCCGUGGGAAACG [A42U A65G C66G G68A] | 0.551 |
| GUUCCGUUGGCCUAAUGGUAACGCGUCUUCCUCCUAAGGAGAAGACUGCGGGUUCGAUUCUCGUACGGAACG [G12C C29U G58U C61U] | ≤ 0.5 |
| GCUCCGUUGGCGUAAUGGUUACGCGUCUCCCUCCUAACGAGAAGACUGCGGGUUCGAGUCCCGUACGGAACG [U2C A20U G38C] | ≤ 0.5 |
| GUUCCGUUGGCGUAAUGGUAACGCGUCUCACUCCUAAGGAGAAGACUGCGGGCUCGAGUCCCGUACGGACCG [C30A U53C A70C] | 0.506 |
| GUUCCGUUGGCGUUAUGGUUACGCGUCUCCCUCCUAAGGAGAAGACUGCGGGUUCGAGUCCCGUACAGAACG [A14U A20U G67A] | 0.544 |
| GUUCGGUUGGCGUAUUGGUAACGCGUCUCAAUCCUAAGGAGAAGACUGCGGGUUCGAGUCCCGUAGGGAACG [C5G A15U C30A C31A C66G] | ≤ 0.5 |
| GUUCCGUUGGCGUAAUGGUAACGCGUCUACCUCCGAAGGAGAAGACUGCGGGUUCGAGUCCCGUACGGAACG [C29A U35G] | ≤ 0.5 |
| GUUCCAUGGGCGAAAUGGUAACGCGUCUCUCUCCUAAGCAGAAGACUGCGGGUUGGAGUCCCGUACGGAACG [G6A U8G U13A C30U G39C C55G] | ≤ 0.5 |
| GUUCCUUUGGCGUAAUGGUAACGCGUCUCCCUCCUAAGGAGAACACUGCGGGUUCGAGUCCCGUACGGAACG [G6U G44C] | 0.755 |
| GUUCUGUUGGCGUAAUGGUAUCGCGUCUCCCUCCUAAGGAGAAGACUGCGGGUUCGAGUCCUGUACGGACCG [C5U A21U C62U A70C] | ≤ 0.5 |
| GUUCCGUUGGCGUCAUGGUAACGCGUCUCUCUCCUAAGGACAAGACUGCGGGUUCGAGUCCCGUACGGUACG [A14C C30U G41C A69U] | ≤ 0.5 |
| GUCCCGUUGGCGUAAUGGUAACGCGUCUCCCUCCUAAGGAGAAGACUGCGGGUUCGAGUCCCGUACAGAACG [U3C G67A] | 0.871 |
| GUUCCGUCGGCGUAAUGGUAACGCGUCUCCCUCCUAAGGAGAAGACUGCGGGUUCGAGUCCCGUGCGGAACG [U8C A65G] | 0.929 |
| GUUCCGUUGGCGUGAUCGUAACGCGUCUCCCUCCUCAGGAGAAGACUAGGAGUUCGAGUCCCGUACGGAACG [A14G G17C A36C G48A C49G G51A] | ≤ 0.5 |
